According to ChEMBL document CHEMBL1240409, “Design, synthesis and evaluation of (E)-alpha-benzylthio chalcones as novel inhibitors of BCR-ABL kinase” (Bioorg Med Chem, 2010):

Columns and labels:
DU-145 = test: Growth inhibition of human DU145 cells after 96 hrs by trypan blue exclusion assay; type: functional; details: DU-145, 96 h
K562 = test: Growth inhibition of human K562 cells expressing p210Bcr/Abl after 96 hrs by trypan blue exclusion assay; type: functional, cell-based; details: K562, 96 h
In short: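 K562 cells were kept in RPMI with 10% FBS and penicillin–streptomycin at 37 °C under 5% CO2. Cells were seeded at 1 × 10^5 cells/mL with a range of compound concentrations, using DMSO as the negative control. After 96 h, viability was counted by Trypan blue exclusion and expressed as percent of DMSO control to derive GI50.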

Row | GI50 (DU-145) [µM] | GI50 (K562) [µM] | SMILES
1 | 10 | 1 | Cc1cc(C)cc(/C=C(/Sc2ccc(Br)cc2)C(=O)c2ccc(Cl)cc2)c1
2 | 50 | 50 | Cc1ccsc1/C=C(/SCc1ccc(F)cc1)C(=O)c1ccc(Cl)cc1
3 | > 100 | > 100 | Cc1ccc(S/C(=C/c2cnc3ccccc3c2)C(=O)c2ccc(Cl)cc2)cc1
4 | 10 | 10 | Cc1cc(C)cc(/C=C(\C(=O)c2ccc(Br)cc2)S(=O)(=O)Cc2ccc(F)cc2)c1
5 | 25 | 25 | Cc1ccc(CS(=O)(=O)/C(=C/c2sccc2C)C(=O)c2ccc(Cl)cc2)cc1
6 | 10 | 1 | COc1cc(/C=C(/Sc2ccc(Br)cc2)C(=O)c2ccc(Br)cc2)ccc1F
7 | 1 | 1 | O=C(C(=Cc1ccc(Br)cc1)S(=O)(=O)Cc1ccccc1Cl)c1ccc(Cl)cc1
8 | 50 | 1 | COc1ccc(/C=C(/SCc2ccc(F)cc2)C(=O)c2ccc(Br)cc2)cc1
9 | 1 | 1 | COc1ccc(C(=O)/C(=C\c2ccc(Br)cc2)S(=O)(=O)c2ccc(F)cc2)cc1
10 | > 50 | > 50 | O=C(C(=Cc1ccc(Br)cc1)S(=O)(=O)Cc1ccc(I)cc1)c1ccc(Br)cc1
11 | 50 | 1 | CSc1ccc(/C=C(/Sc2ccc(C)cc2)C(=O)c2ccc(Br)cc2)cc1
12 | 25 | 10 | COc1ccc(/C=C(\C(=O)c2ccc(Br)cc2)S(=O)(=O)Cc2ccc(Cl)cc2)cc1
13 | 1 | 50 | Cc1ccc(C)c(/C=C(/SCc2ccc(F)cc2)C(=O)c2ccc(Br)cc2)c1
14 | 20 | 6 | COc1ccc(S/C(=C/c2ccc(Br)cc2)C(=O)c2ccc(Br)cc2)cc1
15 | 10 | 1 | Cc1ccc(CS(=O)(=O)/C(=C/c2ccc(S(C)(=O)=O)cc2)C(=O)c2ccc(Br)cc2)cc1
16 | 10 | 1 | COc1ccc(/C=C(/SCc2ccc(F)cc2)C(=O)c2ccc(C(=O)O)cc2)cc1O
17 | 6 | 6 | COc1ccc(S(=O)(=O)/C(=C/c2ccc(Br)cc2)C(=O)c2ccc(Br)cc2)cc1
18 | 25 | 25 | Cc1ccc(S(=O)(=O)/C(=C/c2ccc(O)c([N+](=O)[O-])c2)C(=O)c2ccc(Cl)cc2)cc1
19 | 10 | 25 | O=C(/C(=C\c1ccc(O)c(C(=O)O)c1)SCc1ccc(Br)cc1)c1ccc(Br)cc1
20 | 50 | 50 | CN(C)c1ccc(/C=C(/SCc2ccc(Cl)c(Cl)c2)C(=O)c2ccc(Cl)cc2)cc1
21 | 50 | 50 | Cc1ccc(CS/C(=C/c2ccc(C)s2)C(=O)c2ccc(Cl)cc2)cc1
22 | 1 | 1 | COc1cc(OC)c(/C=C(/SCc2ccc(F)cc2)C(=O)c2ccc(Br)cc2)c(OC)c1
23 | 4 | 10 | O=C(/C(=C\c1ccc(F)cc1)S(=O)(=O)c1ccc(Br)cc1)c1ccc(Br)cc1
24 | 10 | 1 | Cc1cc(C)cc(/C=C(/SCc2ccc(F)cc2)C(=O)c2ccc(Br)cc2)c1
25 | 25 | 25 | O=C(/C(=C\c1ccc(F)cc1F)S(=O)(=O)c1ccc(Cl)cc1)c1ccc(Br)cc1

Row | GI50 (DU-145) [µM] | GI50 (K562) [µM] | SMILES
26 | 1 | 1 | O=C(/C(=C\c1cc(Cl)cc(Cl)c1Cl)SCc1ccc(Cl)cc1)c1ccc(Br)cc1
27 | > 100 | 10 | CSc1ccc(/C=C(/SCc2ccc(C)cc2)C(=O)c2ccc(Br)cc2)cc1
28 | 10 | 10 | O=C(/C(=C\c1ccc(O)c([N+](=O)[O-])c1)SCc1ccccc1Cl)c1ccc(Cl)cc1
29 | 10 | 10 | COc1ccccc1/C=C(/SCc1ccc(Cl)c(Cl)c1)C(=O)c1ccc(Cl)cc1
30 | 10 | 1 | O=C(/C(=C\c1ccc(Cl)cc1)SCc1ccc(F)cc1)c1ccc(Cl)cc1
31 | 1 | < 1 | Cc1ccc(CS/C(=C/c2ccc(F)c([N+](=O)[O-])c2)C(=O)c2ccc(Cl)c([N+](=O)[O-])c2)cc1
32 | 25 | 25 | Cc1ccc(CS(=O)(=O)/C(=C/c2ccc(C)s2)C(=O)c2ccc(Cl)cc2)cc1
33 | > 100 | > 100 | CN(C)c1ccc(/C=C(/Sc2ccccc2Br)C(=O)c2ccc(Br)cc2)cc1
34 | 10 | 10 | O=C(/C(=C\c1ccc(O)c([N+](=O)[O-])c1)Sc1ccccc1Br)c1ccc(Br)cc1
35 | 25 | 10 | O=C(/C(=C\c1ccc(Br)cc1)S(=O)(=O)Cc1ccc(F)cc1)c1ccc(Br)cc1
36 | 25 | 1 | O=C(/C(=C\c1ccc(Br)cc1)SCc1ccc(F)cc1)c1ccc(Br)cc1
37 | 10 | 1 | O=C(/C(=C\c1ccc(Cl)c([N+](=O)[O-])c1)S(=O)(=O)c1ccc(Br)cc1)c1ccc(Br)cc1
38 | 50 | > 100 | CN(C)c1ccc(/C=C(/SCc2ccc(Cl)cc2Cl)C(=O)c2ccc(Cl)cc2)cc1
39 | > 100 | 50 | COc1cc(OC)c(/C=C(/Sc2ccc(C)cc2)C(=O)c2ccc(Br)cc2)c(OC)c1
40 | > 100 | > 100 | O=C(/C(=C\c1ccc(F)c([N+](=O)[O-])c1)SCc1ccc(Br)cc1)c1ccc(Cl)c([N+](=O)[O-])c1
41 | 10 | 1 | Cc1ccc(CS/C(=C/c2ccc(Br)cc2)C(=O)c2ccc(Cl)cc2)cc1
42 | 1 | 1 | Cc1ccc(S(=O)(=O)/C(=C/c2ccc(Oc3ccccc3)cc2)C(=O)c2ccc(Cl)cc2)cc1
43 | 10 | 10 | COc1ccc(/C=C(\C(=O)c2ccc(Br)cc2)S(=O)(=O)Cc2ccc(Cl)cc2)c(O)c1
44 | > 100 | > 100 | COc1cc(OC)c(/C=C(\C(=O)c2ccc(Cl)cc2)S(=O)(=O)c2ccc(Br)cc2)c(OC)c1
45 | 10 | 10 | Cc1cc(C)cc(/C=C(/SCc2ccc(Cl)cc2)C(=O)c2ccc(Cl)cc2)c1
46 | 50 | 50 | O=C(/C(=C\c1ccc(Oc2ccccc2)cc1)Sc1ccc(Br)cc1)c1ccc(Br)cc1
47 | 50 | 50 | Cc1ccc(C(=O)/C(=C\c2ccc(N(C)C)cc2)S(=O)(=O)c2ccc(Cl)cc2)cc1
48 | 25 | 25 | Cc1ccc(/C=C(/Sc2ccc(F)cc2)C(=O)c2ccc(Cl)cc2)s1
49 | 10 | 1 | O=C(/C(=C\c1ccc(O)cc1)SCc1ccc(F)cc1)c1ccc(Br)cc1
50 | 10 | 1 | O=C(O)c1ccc(C(=O)/C(=C\c2ccc([N+](=O)[O-])c(O)c2)SCc2ccc(Br)cc2)cc1

Row | GI50 (DU-145) [µM] | GI50 (K562) [µM] | SMILES
51 | 10 | 10 | Cc1ccc(C)c(/C=C(/SCc2ccc(Cl)cc2)C(=O)c2ccc(Cl)cc2)c1
52 | 10 | 25 | Cc1ccc(/C=C(\C(=O)c2ccc(Cl)cc2)S(=O)(=O)Cc2ccc(Cl)cc2Cl)s1
53 | 50 | 50 | Cc1ccc(S/C(=C/c2ccc(Cl)c(Cl)c2)C(=O)c2ccc(Br)cc2)cc1
54 | 50 | 50 | Cc1ccc(CS(=O)(=O)/C(=C/c2ccc(N(C)C)cc2)C(=O)c2ccc(Cl)cc2)cc1
55 | 1 | 1 | CCOc1ccc(/C=C(\C(=O)c2ccc(Cl)cc2)S(=O)(=O)c2ccc(C)cc2)cc1OC
56 | 10 | 1 | O=C(/C(=C\c1ccc(Cl)cc1)SCc1ccc(Cl)cc1)c1ccc(Br)cc1
57 | 1 | 1 | O=C(/C(=C\c1c[nH]c2ccc(Cl)cc12)SCc1ccc(F)cc1)c1ccc(Br)cc1
58 | 25 | 10 | COc1ccccc1/C=C(/Sc1ccc(C)cc1)C(=O)c1ccc(Cl)cc1
59 | 10 | 1 | CSc1ccc(/C=C(\C(=O)c2ccc(Cl)cc2)S(=O)(=O)Cc2ccc(Cl)cc2)cc1
60 | 10 | 10 | N#Cc1ccc(C(=O)/C(=C\c2ccc(O)c([N+](=O)[O-])c2)SCc2ccc(Br)cc2)cc1
61 | 10 | 10 | O=C(/C(=C\c1ccc[nH]1)SCc1ccc(Cl)cc1)c1ccc(Cl)cc1
62 | 10 | 10 | COc1ccccc1/C=C(\C(=O)c1ccc(Cl)cc1)S(=O)(=O)c1ccc(Br)cc1
63 | 10 | 1 | O=C(/C(=C\c1ccc(Cl)cc1Cl)S(=O)(=O)c1ccc(Br)cc1)c1ccc(Br)cc1
64 | 25 | > 100 | O=C(/C(=C\c1c(O)cc(O)cc1O)SCc1ccc(Cl)cc1Cl)c1ccc(Cl)cc1
65 | 1 | 1 | O=C(/C(=C\c1ccc(Cl)cc1)Sc1ccc(Cl)cc1)c1ccc(Cl)cc1
66 | 50 | 25 | Cc1ccc(S/C(=C/c2cc(C)cc(C)c2)C(=O)c2ccc(Cl)cc2)cc1
67 | 1 | 1 | COc1ccc(/C=C(\C(=O)c2ccc(Cl)cc2)S(=O)(=O)c2ccc(C)cc2)cc1O
68 | 1 | 1 | Cc1ccc(CS(=O)(=O)/C(=C/c2cccc(Cl)c2Cl)C(=O)c2ccc(Cl)cc2)cc1
69 | > 100 | > 100 | Nc1c(Br)cc(Br)cc1/C=C(/Sc1ccc(Br)cc1)C(=O)c1ccc(Br)cc1
70 | 25 | 25 | Cc1ccc(S/C(=C/c2ccc(F)cc2C(F)(F)F)C(=O)c2ccc(Br)cc2)cc1
71 | > 100 | 50 | Cc1ccc(S/C(=C/c2ccc(C)s2)C(=O)c2ccc(Br)cc2)cc1
72 | 1 | 1 | COc1ccc(C(=O)/C(=C\c2ccc(OC)c(O)c2)Sc2ccc(F)cc2)cc1
73 | 1 | 1 | CCOc1ccc(/C=C(/SCc2ccc(F)cc2)C(=O)c2ccc(Cl)cc2)cc1OC
74 | 25 | 25 | Cc1ccc(CS(=O)(=O)/C(=C/c2ccc(Cl)cc2)C(=O)c2ccc(Cl)cc2)cc1
75 | > 100 | > 100 | Cc1ccc(S/C(=C/c2ccc(N(C)C)cc2)C(=O)c2ccc(Cl)cc2)cc1
